Data: ChEMBL document CHEMBL3124905, “Isothiocoumarin-3-carboxylic acid derivatives: synthesis, anticancer and antitrypanosomal activity evaluation” (Eur J Med Chem, 2014)

How the values were obtained:
Type in all cases: functional
[1] = tested on: Trypanosoma brucei brucei; assay: Antitrypanosomal activity against bloodstream form of Trypanosoma brucei brucei strain 90-13 assessed as inhibition of parasite growth at 10 ug/ml after 72 hrs by resazurin reduction test; conditions: strain 90-13, 72 h
How it was run: (§1)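 Trypanosoma brucei brucei 90-13 bloodstream forms, grown in HMI9 with 10% FCS at 37 °C under 5% CO2. Log-phase parasites were seeded at 10^5 cells/mL with or without inhibitor, with stocks prepared in DMSO. After 72 h, resazurin was added and fluorescence was read at 530/590 nm after a further 4 h. Percent growth inhibition was calculated versus drug-free parasites, with DMSO as control.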

[2] = tested on: Trypanosoma brucei brucei; assay: Antitrypanosomal activity against bloodstream form of Trypanosoma brucei brucei strain 90-13 assessed as inhibition of parasite growth at 1 ug/ml after 72 hrs by resazurin reduction test; conditions: strain 90-13, 72 h; how it was run: as §1
[3] = tested on: NCI-H460; assay: Anticancer activity against human NCI-H460 cells assessed as cell growth at 100 uM after 48 hrs by SRB assay; conditions: NCI-H460, 48 h, read-out: Activity
How it was run: (§2)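 NCI one-dose primary screen on a three-line panel (breast MCF7, lung NCI-H460, CNS SF-268). Cells were inoculated and preincubated 24–48 h, then exposed to a single concentration of 10−4 M for 48 h. The endpoint was sulforhodamine B protein staining, and results are expressed as percent growth relative to untreated control cells. Negative values denote cytotoxicity.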

[4] = tested on: MCF7; assay: Anticancer activity against human MCF7 cells assessed as cell growth at 100 uM after 48 hrs by SRB assay; conditions: MCF7, 48 h, read-out: Activity; how it was run: as §2
[5] = tested on: SF-268; assay: Anticancer activity against human SF268 cells assessed as cell growth at 100 uM after 48 hrs by SRB assay; conditions: SF-268, 48 h, read-out: Activity; how it was run: as §2
[6] = tested on: Malme-3M; assay: Growth inhibition of human MALME-3M cells after 48 hrs by SRB assay
How it was run: (§3)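 NCI five-dose assay against the ~60-cell-line panel (nine cancer types). Tenfold dilutions from 10−4 to 10−8 M were used with continuous 48-h exposure and SRB absorbance readout. Percent growth was computed from time-zero, control and treated absorbances. GI50 is the concentration giving 50% lower net protein increase than controls. Values not reached are reported as beyond the tested range.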

[7] = Growth inhibition of human HOP92 cells after 48 hrs by SRB assay; conditions: HOP-92, 48 h; for TGI: read-out: pTGI (converted); how it was run: as §3
[8] = tested on: SR; assay: Growth inhibition of human SR cells after 48 hrs by SRB assay; conditions: for TGI: read-out: pTGI (converted)
How it was run: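 NCI ~60-cell-line five-dose screen. Cells were preincubated 24-48 h, then given compound at 10-fold dilutions from 10^-4 to 10^-8 M with 48 h continuous exposure. SRB protein stain was read by absorbance at time zero, in untreated control and with drug. GI50 was derived from [(Ti-Tz)/(C-Tz)]x100=50, TGI from Ti=Tz, and LC50 from [(Ti-Tz)/Tz]x100=-50.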

[9] = tested on: KM12; assay: Growth inhibition of human KM12 cells after 48 hrs by SRB assay; conditions: KM12, 48 h; how it was run: as §3
[10] = tested on: MDA-MB-435; assay: Growth inhibition of human MDA-MB-435 cells after 48 hrs by SRB assay; conditions: MDA-MB-435, 48 h; how it was run: as §3
[11] = tested on: CCRF-CEM; assay: Growth inhibition of human CCRF-CEM cells after 48 hrs by SRB assay; how it was run: as §3

| Compound | inhibition at 10 µg/mL [1] | inhibition at 1 µg/mL [2] | growth at 100 µM [3] | growth at 100 µM [4] | growth at 100 µM [5] | also measured |
| --- | --- | --- | --- | --- | --- | --- |
| CCOC(=O)c1cc2ccccc2c(=O)s1 | -3.91% | 35.8% | – | – | – | – |
| O=C(Nc1nccs1)c1cc2ccccc2c(=O)s1 | – | – | 93% | 91% | 90% | – |
| O=C(c1cc2ccccc2c(=O)s1)N1CCOCC1 | 8.15% | 8.13% | 109% | 114% | 111% | – |
| O=C(O)c1cc2ccccc2c(=O)s1 | 0.05% | 16.8% | – | – | – | – |
| COc1ccc2cc(C(=O)Nc3ccc(Cl)cc3)sc(=O)c2c1OC | 5.99% | 5.77% | 93% | 80% | 91% | – |
| CCOC(=O)c1ccc(NC(=O)c2cc3ccc(OC)c(OC)c3c(=O)s2)cc1 | 20.9% | -0.53% | 103% | 105% | 117% | – |
| Cc1c(NC(=O)c2cc3ccccc3c(=O)s2)c(=O)n(-c2ccccc2)n1C | – | – | 52% | 107% | 106% | – |
| COc1ccc2cc(C(=O)N3CCCCCC3)sc(=O)c2c1OC | – | – | – | – | – | GI50 [6]: 34.7 µM; TGI ([6]; read-out: pTGI (converted)): > 100 µM; GI50 [7]: 2.75 µM; TGI [7]: 8.13 µM |
| COc1ccc2cc(C(=O)Nc3ccccc3C(F)(F)F)sc(=O)c2c1OC | 2.91% | 6.86% | 90% | 99% | 107% | – |
| COc1ccc2cc(C(=O)NCC(=O)O)sc(=O)c2c1OC | – | – | 109% | 109% | 112% | – |
| COC(=O)c1cc2ccc(OC)c(OC)c2c(=O)s1 | – | – | 82% | 108% | 113% | – |
| NS(=O)(=O)c1ccc(NC(=O)c2cc3ccccc3c(=O)s2)cc1 | – | – | – | – | – | GI50 [8]: 31.6 µM; TGI [8]: > 100 µM |
| O=C(O)CNC(=O)c1cc2ccccc2c(=O)s1 | 0.18% | 10.8% | – | – | – | – |
| O=C(Nc1ccccc1)c1cc2ccccc2c(=O)s1 | – | – | 75% | 78% | 83% | – |
| COc1ccc2cc(C(=O)Nc3cc(C)on3)sc(=O)c2c1OC | 3.93% | 12.2% | 70% | 52% | 51% | – |
| COc1ccc2cc(C(=O)Nc3cccc4ccccc34)sc(=O)c2c1OC | 41.2% | 20.8% | – | – | – | GI50 [7]: 20.4 µM; TGI [7]: 69.2 µM |
| O=C(Nc1cccc(C(F)(F)F)c1)c1cc2ccccc2c(=O)s1 | -7.12% | 5.78% | – | – | – | – |
| COc1ccc2cc(C(=O)Nc3ccc(O)cc3)sc(=O)c2c1OC | – | – | – | – | – | GI50 [9]: 26.3 µM; TGI ([9]; read-out: pTGI): > 100 µM; GI50 [10]: 18.6 µM; TGI ([10]; read-out: pTGI (converted)): 77.6 µM; GI50 [8]: 3.47 µM; TGI [8]: 42.7 µM; GI50 [11]: 5.62 µM; TGI ([11]; read-out: pTGI (converted)): > 100 µM; GI50 [7]: 17.8 µM; TGI [7]: 95.5 µM |
